An excerpt weighted towards active compounds, which were near 2.9% of everything screened.
S100A4 MyoIIA: blocks human S100A4 binding to myosin IIA peptide | 360,000 tested, 0.14% active | AID 652163 | P26447 | inhibition, % at 10.7 µM | S100A4/TAMRA-MyoIIA peptide fluorescence polarization;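 active = mean inhibition of at least 70% across replicates, with every replicate also reaching that level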
Target sequence (P26447 whole entry, looked up): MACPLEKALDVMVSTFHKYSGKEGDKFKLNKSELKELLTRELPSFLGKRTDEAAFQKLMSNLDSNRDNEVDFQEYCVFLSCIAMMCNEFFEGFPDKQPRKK
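Assay system: human S100A4 monomer with TAMRA-labelled myosin IIA peptide / Buffer or medium: Calcium-containing HEPES buffer, pH 7.2 / Reagent: TAMRA-labelled myosin IIA heavy-chain peptide probe, 5 nM / Compound: one dose per compound / Timing: polarization read 5 min after assay mix addition, stable 5–60 min / Benchmarks: neutral control DMSO, positive control TFP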
CAL PDZ FP-1: inhibitors of human CAL PDZ peptide binding; purified CAL PDZ, TMR-peptide fluorescence polarization, 1 h; inhibition, % at 24.9 µM; 300,000 tested, 0.92% active;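 active = mean inhibition of at least 30% with at least half of replicates also reaching 30%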;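 note: 0% = DMSO neutral control and 100% = excess unlabeled competitor peptide PRC23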
DENV2 CPE rescue: inhibitors of DENV2 cytopathic effect; DENV2-infected cells, cytopathic effect rescue, plate reader; CPE inhibition, % at 9.99 µM; AID 651640; 350,000 tested, 1.7% active; in the data active = CPE inhibition above about 20%, passing the limit was not always enough; tested in BHK-21 cells;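 note: 0% = median of neutral control wells and 100% = median of positive control wells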
SIRT5 block: blocks human SIRT5 desuccinylation of peptide; Q9NXA8; Purified SirT5, succinyl-peptide AMC, trypsin-coupled fluorescence; inhibition, % at 15 µM; 330,000 tested, 1.1% active; AID 652115; in the data active = inhibition above about 15%
Target sequence (Q9NXA8 whole entry, looked up): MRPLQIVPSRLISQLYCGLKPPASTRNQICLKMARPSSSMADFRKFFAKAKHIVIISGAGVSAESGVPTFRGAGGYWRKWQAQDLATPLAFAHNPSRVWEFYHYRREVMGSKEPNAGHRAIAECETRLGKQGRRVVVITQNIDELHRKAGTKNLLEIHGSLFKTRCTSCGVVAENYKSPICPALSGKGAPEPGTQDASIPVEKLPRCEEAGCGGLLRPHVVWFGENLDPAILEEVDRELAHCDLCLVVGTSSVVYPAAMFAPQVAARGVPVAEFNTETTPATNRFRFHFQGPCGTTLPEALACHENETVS
ERAP1 inh: blocks human ERAP1 aminopeptidase activity; inhibition, % at 10.7 µM; recombinant ERAP1, Leu-AMC fluorescence, 60 min; 340,000 tested, 0.15% active; Q9NZ08; AID 652197;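 active = mean replicate inhibition of at least 30%, or all replicates individually reaching that 30% level; inactive = mean below 30% and not every replicate reaching it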;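 note: 0% = neutral control wells and 100% = L-leucinethiol positive control wells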
CAL PDZ FP-2: inhibitors of human CAL PDZ peptide binding | purified CAL PDZ, TMR-peptide fluorescence polarization, 1 h | inhibition, % at 20 µM | 330,000 tested, 0.02% active;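 active = highest replicate inhibition of at least 40%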;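 note: plate controls were DMSO neutral control wells for no effect and unlabeled competitor peptide control wells for full effect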
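System: purified tagged CAL PDZ domain construct (CerCALP). Schedule: 1 h incubation at room temperature before polarization reading. Medium: 25 mM sodium phosphate pH 7.4, 150 mM NaCl, TCEP, IgG, Thesit. Read-out: percent inhibition from loss of millipolarization. Measured by: FP readout, S and P plane fluorescence. Probe or stimulus: fluorescent TMR peptide probe.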
Numbers without * were called inactive; . = not tested or not shown.

SMILES | S100A4 MyoIIA | CAL PDZ FP-1 | DENV2 CPE rescue | SIRT5 block | ERAP1 inh | CAL PDZ FP-2
C[C@H]1CN([C@@H](C)CO)C(=O)c2cc(NC(=O)Cn3cnnn3)ccc2O[C@H]1CN(C)Cc1ccc(C(=O)Nc2ccccc2N)cc1 | 1 | . | 43* | . | -3 | .
COc1ccccc1C#Cc1ccc2c(c1)[C@@H]1[C@@H](CCN1S(=O)(=O)c1ccc(F)cc1)[C@@H](CO)N2 | -1 | . | 29* | 10 | -1 | .
CN(C)C(=O)c1ccc(-c2ccc([C@@H]3[C@@H](C#N)N(C(=O)C4CCC4)[C@H]3CO)cc2)cc1 | -32 | . | 5 | -1 | -1 | .
COCC#Cc1cnc2c(c1)C(=O)N([C@H](C)CO)C[C@H](C)[C@H](CN(C)C(=O)c1cnccn1)O2 | 1 | . | 11 | 5 | 5 | .
C[C@@H]1CN([C@H](C)CO)C(=O)c2cc(C3=CCCC3)cnc2O[C@H]1CN(C)Cc1ccccc1C(=O)O | 5 | . | -3 | 3 | -2 | .
COc1ccc(C(=O)NCC(=O)NCC(=O)OCC(=O)c2ccc(C)cc2)cc1 | -3 | -4 | 2 | -3 | 1 | 0
COC(=O)[C@@H]1C[C@H]2CC[C@H](O)C[C@H]2N1Cc1ccc(C(F)(F)F)cc1 | -6 | -3 | 61* | . | -3 | -1
CN(C[C@@H]1[C@H](c2ccccc2)[C@H](CO)N1Cc1ccccn1)S(C)(=O)=O | -4 | . | -6 | 6 | -3 | .
O=C(N/N=C/c1ccc(N2CCOCC2)cc1)c1ccncc1 | -4 | . | 72* | 3 | 3 | -1
O=C(C[C@H]1CC[C@H]2[C@@H](COC[C@H](O)CN2S(=O)(=O)c2cccc(Cl)c2)O1)N1CCOCC1 | -4 | . | 21* | 7 | 0 | .
CCC(C)C(=O)OC1CCC=C2C=CC(C)C(CCC3CC(O)CC(=O)O3)C21 (centres undefined) | -5 | 2 | 0 | 2 | -3 | -1
O=C1/C(=C\c2ccc(Cl)cc2)CCC1CNc1ccc(Cl)cc1 (centres undefined) | 2 | -2 | 63* | -2 | -3 | 0
CC(=O)Nc1ccc(S(=O)(=O)Nc2ccc(-n3cnnn3)cc2)cc1 | 1 | -3 | 17 | 23* | 1 | -1
Cc1ccc(S(=O)(=O)NCC[C@H]2CC[C@@H](NC(=O)Nc3ccccc3F)[C@@H](CO)O2)cc1 | 1 | . | 16 | 0 | 1 | .
CO[C@@H]1CN(C)C(=O)c2ccc(NS(C)(=O)=O)cc2OC[C@@H](C)N(CC2CCCCC2)C[C@@H]1C | -3 | . | 1 | -4 | -3 | .
Cc1ccc(S(=O)(=O)N[C@@H]2CC[C@H](CCn3cc(-c4cccnc4)nn3)O[C@H]2CO)cc1 | 7 | . | 1 | 0 | 0 | .
O=C(Nc1nccs1)[C@H]1[C@H](CO)[C@H]2Cn3c(cccc3=O)[C@H]2N1C(=O)C1CC1 | 5 | . | 5 | -10 | 1 | .
C[C@@H]1CN([C@@H](C)CO)S(=O)(=O)c2ccc(C#C[C@@H](C)O)cc2O[C@H]1CN(C)C(=O)c1ccncc1 | . | . | -2 | . | . | .
CCOc1ccc(C(=O)/C=C/c2ccc(OC)c(OC)c2)cc1 | -1 | 61* | -3 | 1 | 4 | -2
CC(C)(C)NC(=O)C[C@H]1C[C@H](C(=O)N2CCCCC2)[C@@]2(C)c3[nH]c4cc(-c5ccco5)ccc4c3CCN2C1=O | -7 | 65* | -1 | 0 | -2 | 0
C/C(=N\NC(=O)CNC(=O)c1ccc2c(c1)OCCO2)c1ccco1 | -6 | 7 | -4 | -3 | 2 | 0
CC(C)(C)c1nnc(NC(=O)Nc2ccc(Cl)cc2)s1 | -2 | 0 | 5 | 2 | 2 | -1
CNC[C@H]1Oc2c(N)cccc2C(=O)N([C@H](C)CO)C[C@@H]1C | 8 | . | 0 | 3.0* | 5 | .
CCC(=O)N1CC[C@@H]2[C@H](CO)Nc3ccc(-c4ccc(F)cc4)cc3[C@@H]21 | 0 | . | 12 | -3 | 3 | .
S=c1[nH]nc(NCCCN2CCOCC2)s1 | 8 | -2 | -7 | 1 | 86* | -1
SMILES | S100A4 MyoIIA | CAL PDZ FP-1 | DENV2 CPE rescue | SIRT5 block | ERAP1 inh | CAL PDZ FP-2
O=C(OCCc1cc2ccccc2c(=O)o1)c1ccc(C(F)(F)F)cc1 | 3 | -4 | 12 | . | -2 | 0
O=C(/C=C/[C@H]1O[C@@H](n2ccc(=O)[nH]c2=O)[C@H](O)[C@@H]1O)NCc1cccs1 | -7 | . | 23* | 10 | -1 | .
C[C@H]1CN([C@@H](C)CO)C(=O)c2cc(NS(C)(=O)=O)ccc2O[C@@H]1CN(C)C(=O)Nc1cccc2ccccc12 | 6 | . | 1 | -4 | -2 | .
N#CCc1c(C#N)c(N)nc(Nc2ccccc2)c1C#N | 3 | 6 | 11 | 17* | . | -1
CO[C@H]1CN(C)C(=O)c2ccc(NC(=O)CC(F)(F)F)cc2OC[C@@H](C)N(C(=O)c2ccccc2F)C[C@H]1C | -25 | . | 62* | . | 4 | .
COc1cccc(OC)c1C(=O)NNC(=O)c1ccc(F)cc1 | -6 | 68* | -2 | -1 | -4 | -1
CO[C@@H]1CC[C@H]2CCN(C)C(=O)C[C@H](c3ccccc3)CN(C)C(=O)c3cc(C#N)ccc3OC[C@@H]1O2 | -8 | . | 52* | 0 | 2 | .
Cc1noc(C)c1S(=O)(=O)Nc1cccc2c1O[C@@H](CN(C)CC1CCCCC1)[C@@H](C)CN([C@@H](C)CO)C2=O | 12 | . | 3 | -3 | 1 | .
Cc1c(NS(=O)(=O)c2cccc(C(=O)Nc3ccccc3)c2)c(=O)n(-c2ccccc2)n1C | 2 | -1 | 0 | 1 | 0 | -2
O=S(=O)(c1ccccc1)N1CCCCN2[C@H](CO)[C@H](c3ccc(-c4ccccc4)cc3)[C@H]2C1 | 14 | . | -20 | 0 | 0 | .
COc1ccc(NC(=O)[C@@H]2CC=C[C@@H]3CCN(Cc4ccccc4)C(=O)[C@@H]32)cc1 | 2 | -1 | 25* | . | . | 1
CC(C)(C)c1ccc(C(=O)N2[C@H](COCc3ccccc3)C=CS2(=O)=O)cc1 | 1 | . | 0 | 20* | 7 | .
CCOC(=O)N1CCN(C(C(=O)NC2CCCC2)C(C)C)CC1 (centres undefined) | 0 | . | 30* | 1 | -3 | .
C[C@H]1CN([C@@H](C)CO)C(=O)c2cc(N(C)C)ccc2O[C@@H]1CN(C)C(=O)NC1CCCCC1 | 5 | . | 1 | -4 | -1 | .
C[C@@H]1CN([C@@H](C)CO)C(=O)c2cccc(NS(=O)(=O)c3cn(C)cn3)c2O[C@H]1CN(C)S(=O)(=O)c1cn(C)cn1 | 3 | . | -8 | -6 | 3 | .
